Assay results: ChEMBL document CHEMBL5696442, “Discovery of type II inhibitors of TGFβ-activated kinase 1 (TAK1) and mitogen-activated protein kinase kinase kinase kinase 2 (MAP4K2)” (J Med Chem, 2015)
Active and inactive are the calls of the source. The calls are words filed in the database; no cut-off is given here.

Experiments:
[1] = Inhibition of IL-1 induced p38 MAPK phosphorylation level in TAK1 deficient mouse MEF cells at 500 nM incubated for 1 hr followed by IL-1 stimulation by Western blot analysis relative to control; assay type: functional
[2] = molecular target: Serine/threonine-protein kinase mTOR (Homo sapiens) (UniProt P42345); test: Inhibition of FRAP ATP labeling site in human Huh-7 cells at 1 uM by KiNativ Profiling analysis relative to control; assay type: cell-based
[3] = molecular target: T1, Serine/threonine-protein kinase ULK3 (Homo sapiens) (UniProt Q6PHR2); test: Inhibition of ULK3 Lys2 labeling site in human A-375 cells at 5 uM by KiNativ Profiling analysis relative to control; assay type: cell-based
T1 sequence (whole entry): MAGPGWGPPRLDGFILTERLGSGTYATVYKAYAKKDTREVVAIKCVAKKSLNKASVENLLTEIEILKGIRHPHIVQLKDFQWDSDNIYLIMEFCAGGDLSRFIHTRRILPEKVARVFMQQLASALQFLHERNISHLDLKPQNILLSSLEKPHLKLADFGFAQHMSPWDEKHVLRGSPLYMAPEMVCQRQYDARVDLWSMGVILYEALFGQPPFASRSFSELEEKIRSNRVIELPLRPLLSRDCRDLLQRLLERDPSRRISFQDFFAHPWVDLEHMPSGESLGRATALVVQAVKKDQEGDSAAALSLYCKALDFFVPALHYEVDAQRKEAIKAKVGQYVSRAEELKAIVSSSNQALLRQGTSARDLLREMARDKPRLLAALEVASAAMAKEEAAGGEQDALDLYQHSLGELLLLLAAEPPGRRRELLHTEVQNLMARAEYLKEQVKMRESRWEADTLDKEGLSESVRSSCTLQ

[4] = molecular target: eIF-2-alpha kinase GCN2 (Homo sapiens) (UniProt Q9P2K8); test: Inhibition of GCN2 domain2 Lys1 labeling site in human A-375 cells at 0.5 uM by KiNativ Profiling analysis relative to control; assay type: cell-based
[5] = molecular target: Cyclin-dependent kinase 9 (Homo sapiens) (UniProt P50750); test: Inhibition of CDK9 Lys2 labeling site in human A-375 cells at 5 uM by KiNativ Profiling analysis relative to control; assay type: cell-based
Outline: (§1)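 Live A375 melanoma cells were treated with compound at 5 or 0.5 μM. The cells were then lysed, and the lysates were labeled with a lysine-reactive ATP or ADP-biotin acyl probe (KiNativ). Inhibition is the compound's protection of each kinase labeling-site peptide from probe labeling, relative to untreated control.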

[6] = molecular target: Serine/threonine-protein kinase VRK2 (Homo sapiens) (UniProt Q86Y07); test: Inhibition of VRK2 Lys2 labeling site in human A-375 cells at 5 uM by KiNativ Profiling analysis relative to control; assay type: cell-based
[7] = molecular target: Serine/threonine-protein kinase 38 (Homo sapiens) (UniProt Q15208); test: Inhibition of NDR1 Lys2 labeling site in human A-375 cells at 0.5 uM by KiNativ Profiling analysis relative to control; assay type: cell-based
[8] = molecular target: Serine/threonine-protein kinase 26 (Homo sapiens) (UniProt Q9P289); test: Inhibition of MST4 Lys2 labeling site in human A-375 cells at 5 uM by KiNativ Profiling analysis relative to control; assay type: cell-based
[9] = molecular target: Serine/threonine-protein kinase Chk2 (Homo sapiens) (UniProt O96017); test: Inhibition of CHK2 Lys1 labeling site in human A-375 cells at 5 uM by KiNativ Profiling analysis relative to control; assay type: cell-based; outline: as §1
[10] = molecular target: Serine/threonine-protein kinase 26 (Homo sapiens) (UniProt Q9P289); test: Inhibition of MST4 ACT labeling site in human A-375 cells at 0.05 uM by KiNativ Profiling analysis relative to control; assay type: cell-based
[11] = molecular target: T2, Serine/threonine-protein kinase Nek9 (Homo sapiens) (UniProt Q8TD19); test: Inhibition of NEK9 Lys1 labeling site harbouring RTEDDSLVVWKEVDLTR in human A-375 cells at 0.05 uM by KiNativ Profiling analysis relative to control; assay type: cell-based
T2 sequence (whole entry): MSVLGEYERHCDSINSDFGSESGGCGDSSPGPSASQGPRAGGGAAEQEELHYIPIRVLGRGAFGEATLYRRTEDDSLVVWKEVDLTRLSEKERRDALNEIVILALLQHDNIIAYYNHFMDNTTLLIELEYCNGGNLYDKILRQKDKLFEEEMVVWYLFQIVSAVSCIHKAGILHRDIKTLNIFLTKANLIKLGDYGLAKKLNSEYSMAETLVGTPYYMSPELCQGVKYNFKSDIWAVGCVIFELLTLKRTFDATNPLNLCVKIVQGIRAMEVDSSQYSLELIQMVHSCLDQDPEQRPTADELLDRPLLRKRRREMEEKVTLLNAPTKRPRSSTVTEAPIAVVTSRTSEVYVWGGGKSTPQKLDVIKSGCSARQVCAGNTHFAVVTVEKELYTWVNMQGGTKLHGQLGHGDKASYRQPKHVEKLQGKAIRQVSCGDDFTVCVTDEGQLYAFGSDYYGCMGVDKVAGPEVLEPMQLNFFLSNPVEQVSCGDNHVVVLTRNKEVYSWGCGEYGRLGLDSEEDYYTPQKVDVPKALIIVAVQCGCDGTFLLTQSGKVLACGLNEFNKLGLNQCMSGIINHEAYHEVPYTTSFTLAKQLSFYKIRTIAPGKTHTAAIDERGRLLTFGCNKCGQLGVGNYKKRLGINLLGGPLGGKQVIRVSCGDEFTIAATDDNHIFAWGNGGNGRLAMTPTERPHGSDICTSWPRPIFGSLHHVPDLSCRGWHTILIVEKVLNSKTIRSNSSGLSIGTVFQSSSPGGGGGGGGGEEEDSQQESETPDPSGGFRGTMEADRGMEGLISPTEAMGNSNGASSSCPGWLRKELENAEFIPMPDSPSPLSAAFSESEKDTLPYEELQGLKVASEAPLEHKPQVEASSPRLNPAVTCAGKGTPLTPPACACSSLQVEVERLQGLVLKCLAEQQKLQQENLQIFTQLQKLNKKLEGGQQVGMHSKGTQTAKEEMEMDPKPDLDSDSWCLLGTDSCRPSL

[12] = molecular target: Serine/threonine-protein kinase 25 (Homo sapiens) (UniProt O00506); test: Inhibition of YSK1 Lys2 labeling site in human A-375 cells at 5 uM by KiNativ Profiling analysis relative to control; assay type: cell-based
[13] = molecular target: Interferon-induced, double-stranded RNA-activated protein kinase (Homo sapiens) (UniProt P19525); test: Inhibition of PKR Lys2 labeling site in human A-375 cells at 5 uM by KiNativ Profiling analysis relative to control; assay type: cell-based
[14] = Inhibition of p70S6K ATP Loop labeling site harbouring GGYGKVFQVR in human A-375 cells at 5 uM by KiNativ Profiling analysis relative to control; settings: condition cancer

Serine/threonine-protein kinase 26 (Homo sapiens), sequence (Q9P289 2-416 limits assumed): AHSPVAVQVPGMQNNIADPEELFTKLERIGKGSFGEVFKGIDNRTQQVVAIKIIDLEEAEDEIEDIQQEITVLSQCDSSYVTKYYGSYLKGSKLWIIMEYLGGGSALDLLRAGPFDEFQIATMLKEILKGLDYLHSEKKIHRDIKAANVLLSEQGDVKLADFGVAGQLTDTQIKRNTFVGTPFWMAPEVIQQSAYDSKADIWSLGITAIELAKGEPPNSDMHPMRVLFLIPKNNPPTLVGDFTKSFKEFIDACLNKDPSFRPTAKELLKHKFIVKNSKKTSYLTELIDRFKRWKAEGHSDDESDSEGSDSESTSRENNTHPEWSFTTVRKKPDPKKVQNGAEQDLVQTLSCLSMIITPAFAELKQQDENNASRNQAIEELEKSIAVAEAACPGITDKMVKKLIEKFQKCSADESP
Serine/threonine-protein kinase 38 (Homo sapiens), sequence (Q15208 2-465 limits assumed): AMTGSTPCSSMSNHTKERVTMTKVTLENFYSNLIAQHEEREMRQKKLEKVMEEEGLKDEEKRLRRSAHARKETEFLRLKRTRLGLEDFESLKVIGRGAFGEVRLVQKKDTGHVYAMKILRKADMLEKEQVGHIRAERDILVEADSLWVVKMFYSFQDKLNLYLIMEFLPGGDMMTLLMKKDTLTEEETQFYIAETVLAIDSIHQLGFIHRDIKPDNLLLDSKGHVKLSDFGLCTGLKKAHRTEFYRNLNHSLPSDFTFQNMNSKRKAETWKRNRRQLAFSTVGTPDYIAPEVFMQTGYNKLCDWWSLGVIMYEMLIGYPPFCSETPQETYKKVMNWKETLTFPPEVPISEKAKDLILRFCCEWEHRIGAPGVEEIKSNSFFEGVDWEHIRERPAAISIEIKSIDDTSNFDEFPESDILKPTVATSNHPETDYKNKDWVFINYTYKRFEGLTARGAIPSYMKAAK
eIF-2-alpha kinase GCN2 (Homo sapiens), sequence (Q9P2K8 whole entry, the tested form may be a part): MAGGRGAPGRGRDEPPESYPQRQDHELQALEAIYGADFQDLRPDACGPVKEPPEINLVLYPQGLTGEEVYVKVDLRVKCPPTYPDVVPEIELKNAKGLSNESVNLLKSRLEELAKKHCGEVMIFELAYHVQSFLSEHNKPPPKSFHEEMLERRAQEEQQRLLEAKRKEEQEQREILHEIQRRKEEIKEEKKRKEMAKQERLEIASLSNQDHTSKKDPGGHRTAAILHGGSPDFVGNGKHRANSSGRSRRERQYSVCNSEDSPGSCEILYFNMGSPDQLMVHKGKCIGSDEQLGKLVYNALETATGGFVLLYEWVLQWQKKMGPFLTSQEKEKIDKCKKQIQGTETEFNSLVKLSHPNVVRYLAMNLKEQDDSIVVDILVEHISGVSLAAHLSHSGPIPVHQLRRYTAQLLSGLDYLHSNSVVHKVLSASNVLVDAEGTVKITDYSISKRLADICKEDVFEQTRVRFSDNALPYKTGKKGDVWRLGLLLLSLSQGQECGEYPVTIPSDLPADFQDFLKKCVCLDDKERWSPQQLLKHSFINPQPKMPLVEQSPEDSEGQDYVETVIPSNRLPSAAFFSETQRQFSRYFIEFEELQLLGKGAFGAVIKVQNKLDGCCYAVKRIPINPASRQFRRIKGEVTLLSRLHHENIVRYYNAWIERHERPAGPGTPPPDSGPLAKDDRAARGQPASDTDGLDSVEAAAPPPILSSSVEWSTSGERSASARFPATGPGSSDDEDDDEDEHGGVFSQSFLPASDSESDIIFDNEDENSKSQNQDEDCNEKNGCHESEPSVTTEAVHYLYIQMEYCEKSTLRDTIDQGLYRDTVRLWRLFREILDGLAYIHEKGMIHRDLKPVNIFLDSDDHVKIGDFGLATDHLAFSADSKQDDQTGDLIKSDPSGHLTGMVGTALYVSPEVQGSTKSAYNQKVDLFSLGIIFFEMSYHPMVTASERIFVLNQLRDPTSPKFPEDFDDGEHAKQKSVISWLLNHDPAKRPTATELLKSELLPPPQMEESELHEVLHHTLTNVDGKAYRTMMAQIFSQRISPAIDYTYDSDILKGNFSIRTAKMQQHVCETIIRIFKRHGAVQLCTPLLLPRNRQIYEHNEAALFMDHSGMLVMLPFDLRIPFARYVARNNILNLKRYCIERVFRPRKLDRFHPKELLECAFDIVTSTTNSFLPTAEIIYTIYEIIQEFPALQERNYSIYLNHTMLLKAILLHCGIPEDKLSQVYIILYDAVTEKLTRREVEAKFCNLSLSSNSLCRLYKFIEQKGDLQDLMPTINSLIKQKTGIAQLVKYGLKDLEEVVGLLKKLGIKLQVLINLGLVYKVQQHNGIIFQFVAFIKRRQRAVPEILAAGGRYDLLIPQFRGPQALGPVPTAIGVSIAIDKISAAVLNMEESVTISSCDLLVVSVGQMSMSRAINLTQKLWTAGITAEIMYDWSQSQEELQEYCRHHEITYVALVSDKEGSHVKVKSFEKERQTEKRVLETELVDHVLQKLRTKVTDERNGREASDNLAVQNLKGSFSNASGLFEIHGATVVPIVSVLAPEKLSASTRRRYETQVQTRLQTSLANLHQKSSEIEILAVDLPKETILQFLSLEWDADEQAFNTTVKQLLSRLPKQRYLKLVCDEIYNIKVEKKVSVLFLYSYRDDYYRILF
Serine/threonine-protein kinase 25 (Homo sapiens), sequence (O00506 whole entry, looked up): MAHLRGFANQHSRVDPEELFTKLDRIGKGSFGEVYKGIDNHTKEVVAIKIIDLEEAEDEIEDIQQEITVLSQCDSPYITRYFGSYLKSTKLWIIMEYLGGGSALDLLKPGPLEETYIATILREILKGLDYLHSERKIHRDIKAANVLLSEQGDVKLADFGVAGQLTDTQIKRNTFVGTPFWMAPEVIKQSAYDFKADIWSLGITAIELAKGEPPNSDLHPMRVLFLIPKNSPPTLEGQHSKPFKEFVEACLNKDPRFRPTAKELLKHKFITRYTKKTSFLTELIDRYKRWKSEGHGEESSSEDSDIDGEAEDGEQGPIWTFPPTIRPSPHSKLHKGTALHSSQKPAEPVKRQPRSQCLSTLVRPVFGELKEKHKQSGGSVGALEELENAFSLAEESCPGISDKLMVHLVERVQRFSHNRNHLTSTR
Cyclin-dependent kinase 9 (Homo sapiens), sequence (P50750 whole entry): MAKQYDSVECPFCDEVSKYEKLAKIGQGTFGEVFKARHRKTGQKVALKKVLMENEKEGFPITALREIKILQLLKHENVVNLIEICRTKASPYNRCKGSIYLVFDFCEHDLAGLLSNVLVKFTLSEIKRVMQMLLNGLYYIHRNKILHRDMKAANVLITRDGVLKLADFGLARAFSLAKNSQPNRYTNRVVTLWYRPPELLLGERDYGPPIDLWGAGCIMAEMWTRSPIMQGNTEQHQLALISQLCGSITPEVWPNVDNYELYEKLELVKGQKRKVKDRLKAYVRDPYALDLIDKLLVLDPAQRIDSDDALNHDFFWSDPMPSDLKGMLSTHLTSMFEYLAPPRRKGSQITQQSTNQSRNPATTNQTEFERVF
Serine/threonine-protein kinase Chk2 (Homo sapiens), sequence (O96017 whole entry): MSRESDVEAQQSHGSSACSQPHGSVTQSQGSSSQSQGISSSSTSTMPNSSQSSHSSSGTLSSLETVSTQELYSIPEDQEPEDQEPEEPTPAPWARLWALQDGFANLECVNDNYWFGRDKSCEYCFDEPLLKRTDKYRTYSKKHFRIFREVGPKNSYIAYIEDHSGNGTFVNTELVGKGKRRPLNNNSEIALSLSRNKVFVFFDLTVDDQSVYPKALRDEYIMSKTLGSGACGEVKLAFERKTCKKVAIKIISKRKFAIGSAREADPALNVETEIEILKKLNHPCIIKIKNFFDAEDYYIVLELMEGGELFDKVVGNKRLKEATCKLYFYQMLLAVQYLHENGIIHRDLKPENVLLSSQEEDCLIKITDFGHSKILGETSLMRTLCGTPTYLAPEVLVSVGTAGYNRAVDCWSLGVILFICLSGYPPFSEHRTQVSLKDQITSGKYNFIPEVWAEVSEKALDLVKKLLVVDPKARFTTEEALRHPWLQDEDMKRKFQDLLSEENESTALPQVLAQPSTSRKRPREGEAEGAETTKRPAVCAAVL
Interferon-induced, double-stranded RNA-activated protein kinase (Homo sapiens), sequence (P19525 whole entry): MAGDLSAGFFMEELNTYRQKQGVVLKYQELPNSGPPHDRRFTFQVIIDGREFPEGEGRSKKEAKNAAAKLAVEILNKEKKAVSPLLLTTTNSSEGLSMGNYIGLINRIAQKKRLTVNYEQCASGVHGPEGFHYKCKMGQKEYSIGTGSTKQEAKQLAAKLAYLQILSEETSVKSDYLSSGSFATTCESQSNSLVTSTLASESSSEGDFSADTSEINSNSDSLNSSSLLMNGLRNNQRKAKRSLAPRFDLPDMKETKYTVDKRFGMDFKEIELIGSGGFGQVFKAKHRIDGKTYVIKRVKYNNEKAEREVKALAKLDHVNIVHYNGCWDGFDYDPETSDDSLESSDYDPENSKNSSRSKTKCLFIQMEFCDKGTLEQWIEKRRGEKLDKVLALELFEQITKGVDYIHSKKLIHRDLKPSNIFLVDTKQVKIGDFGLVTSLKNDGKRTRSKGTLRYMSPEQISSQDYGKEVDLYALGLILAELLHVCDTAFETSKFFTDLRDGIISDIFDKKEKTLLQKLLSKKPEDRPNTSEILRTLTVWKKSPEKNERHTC
Serine/threonine-protein kinase VRK2 (Homo sapiens), sequence (Q86Y07 whole entry): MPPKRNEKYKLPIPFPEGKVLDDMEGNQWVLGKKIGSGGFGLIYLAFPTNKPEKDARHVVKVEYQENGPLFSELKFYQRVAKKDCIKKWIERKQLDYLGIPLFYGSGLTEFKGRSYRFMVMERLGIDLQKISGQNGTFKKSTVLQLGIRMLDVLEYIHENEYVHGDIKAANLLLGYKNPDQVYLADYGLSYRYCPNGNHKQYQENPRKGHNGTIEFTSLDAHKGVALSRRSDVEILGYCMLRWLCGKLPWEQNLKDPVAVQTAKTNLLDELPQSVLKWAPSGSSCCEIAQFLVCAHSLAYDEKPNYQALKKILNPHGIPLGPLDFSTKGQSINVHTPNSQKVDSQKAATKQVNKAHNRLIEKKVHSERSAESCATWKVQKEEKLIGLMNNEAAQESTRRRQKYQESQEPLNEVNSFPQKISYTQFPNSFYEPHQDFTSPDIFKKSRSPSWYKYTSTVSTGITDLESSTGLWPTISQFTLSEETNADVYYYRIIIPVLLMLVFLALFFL

| SMILES | inhibition at 0.5 µM [1] [%] | inhibition [2] | inhibition [3] [%] | inhibition [4] [%] | inhibition [5] [%] | inhibition [6] [%] | inhibition [7] [%] | inhibition [8] [%] | inhibition [9] [%] | inhibition [10] [%] | inhibition [11] [%] | inhibition [12] [%] | inhibition [13] [%] | inhibition at 5 µM [14] [%] |
| --- | --- | --- | --- | --- | --- | --- | --- | --- | --- | --- | --- | --- | --- | --- |
| CNc1cc(Oc2cc(C(=O)Nc3cc(N4CCN(C)CC4)cc(C(F)(F)F)c3)ccc2C)ncn1 | 100 | 26.5% | – | – | – | – | – | – | – | – | – | – | – | – |
| CCN1CCN(Cc2ccc(NC(=O)c3ccc(C)c(Oc4ccnc5[nH]ccc45)c3)cc2C(F)(F)F)CC1 | – | inactive | 44.8 | -10 | 19.2 | 12.7 | 33.9 | 15.4 | 5.1 | 22.4 | 1.8 | 15.4 | 2.1 | 14.7 |
| CNc1cc(Oc2cc(C(=O)Nc3cc(-n4cnc(C)c4)cc(C(F)(F)F)c3)ccc2C)ncn1 | 100 | – | – | – | – | – | – | – | – | – | – | – | – | – |
| CCN1CCN(Cc2ccc(NC(=O)c3ccc(C)c(/C=C/c4cnc5[nH]ccc5c4OC)c3)cc2C(F)(F)F)CC1 | – | – | 52.5 | 40.4 | 1.2 | 21.5 | 30.6 | 20.9 | 11.5 | 13.5 | 18.8 | 20.9 | -6.7 | -8 |
